Here are results for 13 compounds from publication PMC5421360 (Peptides, 2017).

In brackets after ≈: the same amount, converted by molar mass. Marks after values point to notes of the source that are not given here. Non-standard residues stand in square brackets, D forms with d. Residues, ends and D or L forms follow the SMILES beside them.

The test system of data set [1] is reactive oxygen species in NCI-H838 cells. Put plainly: Reactive oxygen species in H2DCF labeled NCI-H838 cells. It counts as cell-based, human. Put shortly: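 NCI-H838 cells were plated at 30,000/well and cultured overnight. They were loaded with 10 µM H2DCF for 1 h and washed 3 times in serum-free SIT medium. Test compound (5 mM or 10 µM) was added 30 min before 10 µM H2O2. Fluorescence (ex 485, […]) was read 0.5 h after stimulus and expressed as relative fluorescence, mean ± S.D. of 8 determinations.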

The test system of data set [2] is cytosolic Ca2+ in SC-A1 cells. The conditions noted are these: cited from earlier work.
Data set [3] concerns HER2. Put plainly: Western blot of HER2 tyrosine phosphorylation in NCI-H1975 cells. The conditions noted are these: 5 mM. It counts as cell-based, human. The method in brief:
(§1)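 Lysates (Tris pH 7.5, vanadate) were either immunoprecipitated with anti-phosphotyrosine antibody (400 µg protein) or loaded directly (20 µg) and probed with anti-PY1068-EGFR or anti-[…]-HER2. ECL bands were quantified by densitometry as mean % tyrosine phosphorylation.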
A general note: A western blot detects proteins with antibodies after separation by electrophoresis.

The test system of data set [4] is HER2. The experiment in a line: Western blot of HER2 tyrosine phosphorylation in NCI-H838 cells. It counts as cell-based, human. The conditions noted are these: for effect on basal P-HER2 or HER2: inhibitor alone; for effect on basal P-HER2 or HER2 / effect on HER2 transactivation caused by ET-1: data not shown; for effect on HER2 transactivation caused by ET-1: NSCLC cells, concentration not given; for effect on increase in HER2 phosphorylation caused by 100 nM ET-1: 10 μM inhibitor, 2 min ET-1.

For data set [5], the system named is EGFR. The experiment in a line: Western blot of EGFR tyrosine phosphorylation in NCI-H838 cells. The conditions noted are these: for effect on basal P-EGFR, EGFR: inhibitor alone; for effect on basal P-EGFR, EGFR / effect on EGFR transactivation caused by ET-1: data not shown; for effect on EGFR transactivation caused by ET-1: NSCLC cells, concentration not given; for effect on increase in EGFR phosphorylation caused by 100 nM ET-1: 10 μM inhibitor, 2 min ET-1. It counts as cell-based, human.

Data set [6] relates to EGFR. Put plainly: Western blot of EGFR tyrosine phosphorylation in NCI-H1975 cells. It counts as cell-based, human. The conditions noted are these: 5 mM. The method in brief: as §1
The test system of data set [7] is NCI-H838 cells. The experiment in a line: MTT proliferation assay, NCI-H838 cells. It counts as cell-based. The conditions noted are these: Homo sapiens, NCI-H838, 48 h, read-out: IC50, proliferation. A general note: Tetrazolium dyes change colour on reduction, which living cells bring about.
Data set [8] deals with T1, ETAR (Homo sapiens, UniProt P25101).
T1 sequence (P25101 21-427): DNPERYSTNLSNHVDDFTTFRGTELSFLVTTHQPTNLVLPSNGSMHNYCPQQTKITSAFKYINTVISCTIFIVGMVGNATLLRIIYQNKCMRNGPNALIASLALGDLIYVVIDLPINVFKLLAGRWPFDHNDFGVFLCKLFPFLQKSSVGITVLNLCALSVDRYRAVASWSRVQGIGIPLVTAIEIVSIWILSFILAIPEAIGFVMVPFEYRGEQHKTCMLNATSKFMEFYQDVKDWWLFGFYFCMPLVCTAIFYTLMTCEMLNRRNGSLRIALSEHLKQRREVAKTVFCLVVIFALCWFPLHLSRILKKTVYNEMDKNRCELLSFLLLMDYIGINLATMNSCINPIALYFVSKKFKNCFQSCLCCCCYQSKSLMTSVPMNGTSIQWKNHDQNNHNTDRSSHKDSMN
The experiment in a line: 125I-ET-1 radioreceptor binding to NCI-H1975 cells.

Data set [9] has as its target T1, ETAR. The experiment in a line: 125I-ET-1 radioreceptor binding to NCI-H838 cells.
A further data set has as its system A549 cells. Put plainly: MTT proliferation assay, A549 cells. It counts as cell-based. The conditions noted are these: Homo sapiens, A549, 48 h, read-out: IC50, proliferation.
The test system of another data set is NCI-H727 cells. The experiment in a line: MTT proliferation assay, NCI-H727 cells. It counts as cell-based. The conditions noted are these: Homo sapiens, NCI-H727, 48 h, read-out: IC50, proliferation.
Data set [10] has as its system NCI-H838 cells. Put plainly: Clonogenic assay, NCI-H838 cells. It counts as cell-based, human. The conditions noted are these: gefitinib 1 ug/ml; for reduction of colony number: absence of exogenous ET-1, BQ123 1 μM; for Colony number: in the presence of ET-1 10 nM, BQ123/BQ788 1000 nM, 2 weeks.
In data set [11] the test system is cytosolic Ca2+ in NCI-H1975 cells. Put plainly: Cytosolic Ca2+ in Fura-2AM loaded NCI-H1975 cells. The conditions noted are these: for antagonism of the Ca2+ increase caused by 10 nM ET-1: 1000 nM antagonist; for effect on basal cytosolic Ca2+: 1000 nM antagonist alone. It counts as cell-based, human. The method in brief: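 NCI-H1975 cells were detached with trypsin-EDTA and loaded with Fura-2AM in SIT medium (2.5 × 10^6 cells/ml) at 37°C for 30 min. Cells were spun at 1000 × g for 5 min, resuspended at 2.5 × 10^6/ml and placed in a stirred quartz cuvette at 37°C.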

Data set [12] deals with NSCLC patients. The conditions noted are these: plus paclitaxel-carboplatin; cited from earlier work.
Data set [13] has as its system NSCLC patients. The conditions noted are these: zibotentan or zibotentan plus pemetrexed; cited from earlier work.
[14] abbreviates: addition alone (ET-1 100 nM, H2O2 10 μM, Tiron 5 mM, ZD4054 10 μM), 0.5 hr, None = 100.
Setting [15] is: with H2O2 10 μM, Tiron or ZD4054 added 0.5 h before, read 0.5 hr after H2O2.

Consider `OO` [H2O2], for which, in data set [1] (setting [14]), the “% Fluorescence intensity” value was 401 ± 37 ^aa %.
For `COC(=O)C1=C(C)NC(C)=C(C(=O)OC)C1c1ccccc1[N+](=O)[O-]` [nifedipine], the “effect on the Ca2+ increase caused by ET-1” value in data set [2] is listed as “reversed”.
`O=S(=O)(O)c1cc(O)c(O)c(S(=O)(=O)O)c1` [Tiron]: the “effect on increase in HER2 tyrosine phosphorylation caused by ET-1” value in the data set with HER2 [3] is on record as “inhibited significantly”. Besides, the “effect on basal P-HER2 or HER2” value in the data set with HER2 [4] is reported as “no effect”. The “effect on basal P-EGFR, EGFR” value in the data set with EGFR [5] was “no effect”. Besides, the “% Fluorescence intensity” value is listed as 99 ± 7 ^aa^, ^bb % in data set [1] (setting [14]) and 171 ± 12 ^bb % in data set [1] (setting [15]). In addition, the “effect on increase in EGFR tyrosine phosphorylation caused by ET-1” value with EGFR [6] was “inhibited significantly”.
On to `CS(=O)(=O)CCNCc1ccc(-c2ccc3ncnc(Nc4ccc(OCc5cccc(F)c5)c(Cl)c4)c3c2)o1` [Lapatinib, lapatinib], for which the IC50 was 1 µg/mL (≈ 1.72 µM) with NCI-H838 cells [7]; over 10000 nM at ETAR [8]; over 10000 nM on ETAR [9]; 2 µg/mL (≈ 3.44 µM) in the data set with A549 cells; 0.5 µg/mL (≈ 0.86 µM) with NCI-H727 cells. Moreover, in the data set with HER2 [4], the “effect on HER2 transactivation caused by ET-1” value is recorded as “inhibited”. Further, the “effect on EGFR transactivation caused by ET-1” value in the data set on EGFR [5] is on record as “inhibited”.
`CNC(=O)[C@H](Cc1c[nH]c2ccccc12)NC(=O)[C@@H](CC(=O)NO)CC(C)C` [GM6001]: in the data set on HER2 [4], the “effect on increase in HER2 phosphorylation caused by 100 nM ET-1” value is “inhibited significantly” and the “effect on basal P-HER2 or HER2” value is listed as “no effect”. Moreover, in the data set with EGFR [5], the “effect on increase in EGFR phosphorylation caused by 100 nM ET-1” value is “inhibited significantly” and the “effect on basal P-EGFR, EGFR” value is recorded as “no effect”.
Take `COc1cc2ncnc(Nc3ccc(F)c(Cl)c3)c2cc1OCCCN1CCOCC1` [Gefitinib, gefitinib]: in the data set with HER2 [4] (10 μg/ml), the “effect on HER2 transactivation caused by 100 nM ET-1” value is “significantly reduced”. Further, in the data set with NCI-H838 cells [10], the “reduction of colony number” value is given as 50% and the Colony number is on record as 32 ± 3 ^aa.
`CC(C)C[C@@H]1NC(=O)[C@@H](C(C)C)NC(=O)[C@@H]2CCCN2C(=O)[C@@H](CC(=O)O)NC(=O)[C@@H](Cc2c[nH]c3ccccc23)NC1=O` [BQ123] (cyclo(L[dW][dD]P[dV]); ring closure inferred): the figures for the “effect on HER2 tyrosine phosphorylation caused by 100 nM ET-1” value with HER2 [4] (0.1 μM antagonist) and with HER2 [4] (1 μM or 10 μM antagonist) were “little effect” and “significantly reduced”, respectively. The “effect on EGFR tyrosine phosphorylation caused by 100 nM ET-1” value is recorded as “little effect” with EGFR [5] (0.1 μM antagonist) and “significantly reduced” in the data set on EGFR [5] (1 μM or 10 μM antagonist). Also, the results for the IC50 on ETAR [8] and at ETAR [9] were 1.5 ± 0.03 nM and 1 ± 0.2 nM, respectively. Also, in [2], the “effect on the Ca2+ increase caused by ET-1” value is “reversed”. The “antagonism of the Ca2+ increase caused by 10 nM ET-1” value in data set [11] was “blocked”. Further, the “effect on basal cytosolic Ca2+” value in data set [11] was “did not alter”. In addition, in the data set on NCI-H838 cells [10], the “reduction of colony number” value is on record as 22%. The Colony number in the data set on NCI-H838 cells [10] is recorded as 37 ± 2 ^a.
As to `CC(=O)N[C@@H](CS)C(=O)O` [Nacetylcysteine], the “effect on HER2 transactivation caused by ET-1” value in the data set on HER2 [4] is on record as “inhibited”. Moreover, in the data set with EGFR [5], the “effect on EGFR transactivation caused by ET-1” value was “inhibited”.
Regarding `CC(C)(C)n1nc(-c2ccc(Cl)cc2)c2c(N)ncnc21` [PP2], in the data set on HER2 [4], the “effect on increase in HER2 phosphorylation caused by 100 nM ET-1” value is recorded as “inhibited significantly” and the “effect on basal P-HER2 or HER2” value is recorded as “no effect”. Besides, in the data set on EGFR [5], the “effect on increase in EGFR phosphorylation caused by 100 nM ET-1” value is “inhibited significantly” and the “effect on basal P-EGFR, EGFR” value was “no effect”.
With `CCCCN(CCCC)C(=O)CN1C[C@H](c2ccc3c(c2)OCO3)[C@@H](C(=O)O)[C@@H]1c1ccc(OC)cc1` [atrasentan], the tolerability result in the data set on NSCLC patients [12] was “well tolerated”.
For `COc1nc(C)cnc1NS(=O)(=O)c1cccnc1-c1ccc(-c2nnco2)cc1` [ZD4054, zibotentan], the IC50 in the data set with NCI-H838 cells [7] stood at 50 µg/mL (≈ 118 µM); with A549 cells, 45 µg/mL (≈ 106 µM). Also, the “effect on HER2 transactivation caused by ET-1” value with HER2 [4] was “inhibited”. The “effect on EGFR transactivation caused by ET-1” value in the data set on EGFR [5] is listed as “inhibited”. Besides, the “% Fluorescence intensity” value in [1] (setting [14]) is 105 ± 6 ^aa^, ^bb %; in data set [1] (setting [15]), 351 ± 22 ^aa %. In addition, the overall survival result with NSCLC patients [13] is “no differences”.
In the case of `COc1ccc2c(c1)CC[C@@H]1[C@@H]2CC[C@]2(C)[C@@H](NCCCCCCN3C(=O)C=CC3=O)CC[C@@H]12` [U73122], the “effect on the Ca2+ increase caused by ET-1” value in data set [2] is “reversed”.
As for `CCCC[C@@H](NC(=O)[C@@H](Cc1cn(C(=O)OC)c2ccccc12)NC(=O)[C@H](CC(C)(C)C)NC(=O)N1[C@H](C)CCC[C@@H]1C)C(=O)O` [BQ788], the “effect on HER2 transactivation caused by ET-1” value with HER2 [4] is on record as “little effect”. Further, in the data set with EGFR [5], the “effect on EGFR transactivation caused by ET-1” value was “little effect”. Also, the IC50 on ETAR [8] turned out to be 25 ± 3 nM. In data set [11], the “antagonism of the Ca2+ increase caused by 10 nM ET-1” value is given as “did not antagonize” and the “effect on basal cytosolic Ca2+” value is given as “had no effect”. The Colony number in the data set with NCI-H838 cells [10] was determined as 46 ± 4. At ETAR [9], this compound returned an IC50 of 20 ± 2 nM.
